# Laboratory results as given in paper PMC4267758 (Journal of molecular biology, 2014).
# Like-named read-outs stand apart in the source and are kept apart here. Where no end group is shown, it is not given here. The star is where a group is joined. MTSL = methane thiosulphonate spin label, CC1(C)C=C(CS*)C(C)(C)N1[O]
# B1: paxillin^133–290 (LD2–LD4 region of chicken paxillin) (domain or fragment, UniProt P49024 133-290, looked up)
# chain: MTSTSLGSNLSELDRLLLELNAVQHNPPSGFSADEVSRSPSLPNVTGPHYVIPESSSSAGGKAAPPTKEKPKRNGGRGIEDVRPSVESLLDELESSVPSPVPAITVSQGEVSSPQRVNASQQQTRISASSATRELDELMASLSDFKFMAQGKAGGSSS
# B2: paxillin^133–290: chicken paxillin residues 133–290, truncated construct comprising LD motifs 2, 3 and 4, N-terminal His-tag (protein)
# chain: B1 chain
# modifications: left off: His-tag, N-terminal, kept
# B3: Pyk2 focal adhesion-targeting (Pyk2-FAT) domain (domain or fragment, human, UniProt Q14289 871-1005, looked up)
# chain: ANLDRTDDLVYLNVMELVRAVLELKNELCQLPPEGYVVVVKNVGLTLRKLIGSVDDLLPSLPSSSRTEIEGTQKLLNKDLAELINKMRLAQQNAVTSLSEECKRQMLTASHTLAVDAKNLLDAVDQAKVLANLAH
# B4: Pyk2-FAT: FAT domain of human Pyk2 (residues 871–1005), N-terminal His6-tag (protein)
# chain: B3 chain
# modifications: left off: His6, N-terminal, state not stated
# B5: paxillin^133–242: paxillin construct LD2–LD3 (protein)
# chain: MTSTSLGSNLSELDRLLLELNAVQHNPPSGFSADEVSRSPSLPNVTGPHYVIPESSSSAGGKAAPPTKEKPKRNGGRGIEDVRPSVESLLDELESSVPSPVPAITVSQGE
# B6: paxillin^212–282: paxillin construct LD3–LD4 (protein)
# chain: EDVRPSVESLLDELESSVPSPVPAITVSQGEVSSPQRVNASQQQTRISASSATRELDELMASLSDFKFMAQGK
# Experiments:
# Pyk2-FAT [1] = assay: Isothermal titration calorimetry; assay type: binding, human; conditions: for binding to Pyk2-FAT (qualitative, ITC): 20 mM MES, pH 6.2, 25°C
# Method in brief: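 Human Pyk2 FAT domain (residues 871–1005) with an N-terminal His6 tag, expressed in E. coli BL21(DE3) and purified by Ni-affinity then gel filtration. The cell held 10 μM protein in 20 mM MES, pH 6.2. The syringe held chicken paxillin LD-motif peptides (100 μM) or the His-tagged paxillin 133–290 fragment (50 μM). Solutions degassed; 2 μl injections, 120 s apart, at 25°C. Ligand-into-buffer heats subtracted. Fits used one-site or two-site sequential models. Run in duplicate.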
# Pyk2-FAT [2] = assay: H/D exchange NMR of Pyk2-FAT complexes; parameters: species or system human; conditions: H/D exchange in D2O, fast 15N-HSQC, up to 10 h
# Method in brief: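 15N-labelled Pyk2-FAT complexes (400–500 μM, 20 mM MES pH 6.2) were lyophilized and rehydrated in D2O. FAST 1H-15N HSQC spectra were recorded at intervals up to 10 h at 305 K. HSQC spectra in H2O before and after exchange checked structural integrity.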
# FAK-FAT = conditions: cited from earlier work
# [3] = tested on: FAT-like domain from G-protein-coupled receptor kinase-interacting protein 1 (GIT1); conditions: ref [41]; cited from earlier work
# Pyk2-FAT [4] = assay: Sedimentation equilibrium AUC; assay type: binding, human; conditions: AUC-SE; for Kd: two site hetero-association model (A+B+B↔ABB), 1:2 Pyk2-FAT to peptide, 20 mM MES, pH 6.2, 4 °C, Monte Carlo error, 500 iterations, confidence level 0.68
# Method in brief: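 Sedimentation equilibrium at 4 °C in 20 mM MES, 50 mM NaCl, pH 6.2. Rotor speeds 18.4, 26.9 and 46k rpm, equilibrium reached at 30, 26 and 18 h. Loading 35–96 μM. Absorbance read at 280 and 230 nm, 0.001 cm radial steps, 20 replicates per point. Global least-squares fit across speeds to the A+B+B↔ABB model.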
# Pyk2-FAT [5] = assay: NMR titration / chemical shift perturbation of 15N-labeled Pyk2-FAT; assay type: binding, human; conditions: 15N-HSQC/TROSY titration, Pyk2-FAT:ligand 1:0.2 to 1:2, 20 mM MES, pH 6.2, 305K
# Method in brief: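 15N-labeled Pyk2-FAT (400–500 μM in 20 mM MES, pH 6.2) titrated at 305 K with chicken LD peptides at protein:peptide ratios of 1:0.2 to 1:2. Peptide stocks were in dialysis buffer, pH readjusted to 6.2. 15N-HSQC spectra recorded at 600/800 MHz. Weighted shift Δav = [(ΔH² + (ΔN/5)²)/2]^1/2. For PRE, MTSL-labeled peptides were added at 1:0.2 and Iox/Ired taken after ascorbate reduction.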
# Pyk2-FAT [6] = assay: Steady-state 1H-15N heteronuclear NOE; parameters: species or system human; conditions: 600 MHz, 305 K; relative to free Pyk2-FAT, loop regions
# Method in brief: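 Steady-state 1H-15N heteronuclear NOE was measured at 600 MHz, 305 K on 15N-labelled Pyk2-FAT, free and bound to LD-motif peptide. Protein was at 400–500 μM in 20 mM MES pH 6.2. NOE values were taken as peak-intensity ratios of 1H-saturated to unsaturated spectra.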
# [7] = target: B3; assay: ITC
# Pyk2-FAT [8] = assay: Reverse NMR titration: unlabeled Pyk2-FAT added to 15N-labeled paxillin ligand; assay type: binding, human; conditions: 1H-15N HSQC/TROSY, ratios up to 1:2, 20 mM MES, pH 6.2
# Method in brief: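 Unlabelled Pyk2-FAT was titrated into a 15N-labelled ligand in 20 mM MES pH 6.2, with 15N-1H HSQC spectra at 600/800 MHz and 305 K. Ligands were an expressed chicken paxillin 139–163 peptide or His-tagged chicken paxillin 133–290. […] Ratios were 1:0.2–1:2.0.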
# [9] = Sedimentation velocity AUC; assay type: physicochemical; conditions: for percentage protein amount in c(s) peak: 20 °C, 50,000 rpm; for f/f0 (weight-average frictional ratio): best-fit from c(s) distribution, 20 °C
# Method in brief: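 Sedimentation velocity at 50,000 rpm and 20°C in 20 mM MES, pH 6.2, with or without 50 mM NaCl. Partial specific volumes calculated from sequence. Rayleigh interference scans taken every 1.0 min over 10 h. Data fitted to a c(s) distribution model. The s-value is the ordinate maximum of each c(s) peak; percentage protein amount is reported per peak.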
# [10] = target: B3; assay: AUC
# [11] = target: B3; assay: NMR paramagnetic relaxation enhancement
# [12] = target: B1; assay: ITC
# [13] = target: B1; assay: AUC
molecule,measurement,setting,value
"LD3: paxillin derived peptide LD3 (chicken paxillin; residues 217–237), chemically synthesized (SVESLLDELESSVPSPVPAIT)","binding to Pyk2-FAT (qualitative, ITC)",Pyk2-FAT [1],very weak compared to LD2 and LD4 peptides
"LD4: paxillin derived peptide LD4 (chicken paxillin; residues 262–278), chemically synthesized (SATRELDELMASLSDFK)",amide H/D exchange protection of Pyk2-FAT in complex,Pyk2-FAT [2],residues from H2/H3 and H1/H4 were protected even after 10 hrs
same,preferred binding site on FAK-FAT,"FAK-FAT; ref [39] (b5), [39], [40]",binds to the H2/H3 site
same,LD4 binding to the FAK FAT H1/H4 site,FAK-FAT; ref [40],defective
same,binding site on GIT1 FAT-like domain,[3],located exclusively at the H1/H4 surface
same,affinity preference for H2/H3 site over H1/H4 site of Pyk2-FAT,Pyk2-FAT [1]; from ITC and AUC studies,5 fold
same,global free energy difference between first and second sites (ΔGAB and ΔGABB),"Pyk2-FAT [4]; 1:2 stoichiometry, two-site hetero-association model",-0.77 kcal/mol
same,"Delta G, single site (1:1)","Pyk2-FAT [4]; single site hetero-association model, T = 277.149994K, RT = 0.551kcal/mol",-7.52 kcal/mol
same,"Delta G, first binding site (1:2)","Pyk2-FAT [4]; two site hetero-association model, first site, T = 277.149994K, RT = 0.551kcal/mol",-7.47 kcal/mol
same,"Delta G, second binding site (both occupied)","Pyk2-FAT [4]; two site hetero-association model, second site, T = 277.149994K, RT = 0.551kcal/mol",-6.70 kcal/mol
same,Kd,"Pyk2-FAT [4]; read-out: KAB (first site), 1:2 stoichiometry",1.29 ± 0.09 µM
same,Kd,"Pyk2-FAT [4]; read-out: KABB (second site), 1:2 stoichiometry",5.18 ± 0.36 µM
same,binding sites / site preference on Pyk2-FAT by NMR,Pyk2-FAT [5],H2/H3 is the stronger binding site
same,steady-state 1H-15N NOE of Pyk2-FAT amides upon ligand binding,Pyk2-FAT [6],significantly increased relative to free Pyk2-FAT
B1,dH,[7],-5 ± 0.1 kcal/mol
same,stoichiometry N,[7],1.2
B2,increase of binding affinity for FAK FAT relative to LD2 or LD4 peptides alone,"FAK-FAT; similar paxillin^133–290 construct, ref [35]",10 fold
same,effect of unlabeled Pyk2-FAT on resonances of 15N-labeled ligand,Pyk2-FAT [8],several peaks from the LD2 and LD4 regions disappeared beyond detection
same,binding sites / site preference on Pyk2-FAT by NMR,Pyk2-FAT [5],binding preference for H2/H3
same,oligomerization state of unbound protein,[9],"appears to form some soluble associated species (oligomers) of undetermined stoichiometry’s, but the main species appears to be a monomer"
same,percentage protein amount in c(s) peak,[9],48%
same,f/f0 (weight-average frictional ratio),[9],1.70
same,f/f0 (weight-average frictional ratio),[9]; listed as paxillin,1.7
same,apparent molecular mass of the 1:1 complex,"[9]; theoretical 33,706 Da",30.20 kDa
"SATRELDELMASLSDFK (peptide, UniProt P49024 262-278, looked up) [paxillin LD4 peptide (chicken paxillin residues 262-278)]","dH, first site",[7],-2.8 ± 0.2 kcal/mol
same,"dH, second site",[7],0.9 ± 0.3 kcal/mol
same,Kd,[10],1.17 µM
"GSNLSELDRLLLELNAVQHNPPSGF (peptide, UniProt P49024 139-163, looked up) [paxillin LD2 peptide (chicken paxillin residues 139-163)]","dH, first site",[7],-2.4 ± 0.1 kcal/mol
same,"dH, second site",[7],0.3 ± 0.1 kcal/mol
"GSNLSELDRLLLELNAVC(MTSL)HNPPSGF (peptide, UniProt P49024 139-163, looked up) [spin-labeled LD2 (Q156C) peptide]",binding result,[11],binds
B3,Kd,[12],1.8 ± 0.1 µM
same,Kd,[13],0.4 µM
B4,percentage protein amount in c(s) peak,[9],99%
same,f/f0 (weight-average frictional ratio),[9],1.34
B5,"binding to Pyk2-FAT (qualitative, ITC)",Pyk2-FAT [1],two-site sequential binding model
B6,"binding to Pyk2-FAT (qualitative, ITC)",Pyk2-FAT [1],two-site sequential binding model
